Activity calls are given as the source filed them. The calls are words filed in the database; no cut-off is given here.
What was measured:
[1] = Antioxidant activity assessed as superoxide-scavenging activity by nitrite method; assay type: functional
[2] = target: Xanthine dehydrogenase/oxidase (Homo sapiens, UniProt P47989); experiment: Inhibition of xanthine oxidase assessed as decrease in uric acid production by spectrophotometry
In short: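 Flavonoid at various concentrations with 50 µM xanthine, 0.2 mM hydroxylamine and 0.1 mM EDTA. Stopped with HCl, then uric acid read as absorbance at 290 nm against an enzyme-free blank. IC50 by linear regression.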

[3] = Prooxidant effect assessed as superoxide production by nitrite method; assay type: functional
In short: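 Xanthine oxidase (6.25 mU/mL, in 200 mM phosphate buffer pH 7.50) generated superoxide from 50 µM xanthine with 0.2 mM hydroxylamine and 0.1 mM EDTA, plus flavonoid at various concentrations. Incubated 30 min at 37 °C. Superoxide read by the nitrite method: stood 30 min at room temperature, then absorbance at 550 nm. Levels compared with control experiments; IC50 from linear regression.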

Chain of Xanthine dehydrogenase/oxidase (P47989 whole entry): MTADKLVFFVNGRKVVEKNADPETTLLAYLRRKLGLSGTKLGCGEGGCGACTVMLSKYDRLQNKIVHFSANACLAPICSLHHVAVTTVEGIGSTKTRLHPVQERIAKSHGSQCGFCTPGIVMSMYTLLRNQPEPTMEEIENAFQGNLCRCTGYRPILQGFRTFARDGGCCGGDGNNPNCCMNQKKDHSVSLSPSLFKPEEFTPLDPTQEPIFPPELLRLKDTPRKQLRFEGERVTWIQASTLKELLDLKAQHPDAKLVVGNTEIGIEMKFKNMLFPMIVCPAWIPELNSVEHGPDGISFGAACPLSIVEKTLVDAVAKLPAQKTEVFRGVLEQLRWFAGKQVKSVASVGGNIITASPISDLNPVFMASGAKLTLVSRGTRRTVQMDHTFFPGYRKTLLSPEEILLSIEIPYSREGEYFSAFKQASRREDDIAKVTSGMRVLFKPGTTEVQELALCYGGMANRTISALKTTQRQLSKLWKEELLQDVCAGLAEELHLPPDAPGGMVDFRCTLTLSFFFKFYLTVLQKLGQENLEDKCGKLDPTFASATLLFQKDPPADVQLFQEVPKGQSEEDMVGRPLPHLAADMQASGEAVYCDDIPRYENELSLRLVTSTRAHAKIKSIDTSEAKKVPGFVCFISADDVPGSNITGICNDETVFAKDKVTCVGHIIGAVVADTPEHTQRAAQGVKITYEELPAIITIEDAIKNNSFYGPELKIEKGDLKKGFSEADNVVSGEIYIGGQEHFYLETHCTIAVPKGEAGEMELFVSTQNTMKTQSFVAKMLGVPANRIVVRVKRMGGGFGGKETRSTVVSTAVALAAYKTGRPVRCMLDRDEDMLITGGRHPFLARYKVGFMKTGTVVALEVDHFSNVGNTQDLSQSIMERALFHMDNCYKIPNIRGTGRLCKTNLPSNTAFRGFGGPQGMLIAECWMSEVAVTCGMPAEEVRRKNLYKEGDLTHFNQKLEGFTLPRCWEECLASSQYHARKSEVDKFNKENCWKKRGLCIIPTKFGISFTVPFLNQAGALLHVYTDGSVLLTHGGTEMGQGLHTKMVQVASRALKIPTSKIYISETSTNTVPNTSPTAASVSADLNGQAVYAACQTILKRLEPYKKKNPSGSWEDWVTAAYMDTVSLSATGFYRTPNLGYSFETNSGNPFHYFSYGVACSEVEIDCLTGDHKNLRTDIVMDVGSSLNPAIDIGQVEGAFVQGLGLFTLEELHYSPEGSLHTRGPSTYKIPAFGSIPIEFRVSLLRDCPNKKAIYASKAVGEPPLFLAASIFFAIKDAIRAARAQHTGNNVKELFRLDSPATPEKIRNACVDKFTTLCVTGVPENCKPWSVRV

Structure (SMILES)	IC50 [1]	IC50 [2]	Activity [3]
O=c1c(O)c(-c2ccc(O)cc2)oc2cc(O)cc(O)c12 [KAEMPFEROL]	0.84 µM	1.06 µM	
C[C@@H]1O[C@@H](Oc2c(-c3ccc(O)c(O)c3)oc3cc(O)cc(O)c3c2=O)[C@H](O)[C@H](O)[C@H]1O [QUERCITRIN]	8.1 µM	> 100 µM	
O=c1cc(-c2ccc(O)c(O)c2)oc2cc(O)cc(O)c12 [LUTEOLIN]	1.13 µM	0.55 µM	
O=c1c(O)c(-c2ccccc2)oc2cc(O)cc(O)c12 [GALANGIN]	6.74 µM	1.8 µM	
COc1ccc(-c2cc(=O)c3c(OC)c(OC)c(OC)c(OC)c3o2)cc1OC [NOBILETIN]	> 100 µM	> 100 µM	
O=c1c(O)c(-c2ccc(O)c(O)c2)oc2cc(O)cc(O)c12 [QUERCETIN]	1.63 µM		
O=c1cc(-c2ccccc2)oc2cc(O)cc(O)c12 [CHRYSIN]	1.87 µM	0.84 µM	
O=c1c(O)c(-c2ccccc2)oc2ccccc12 [FLAVONOL]	> 100 µM	> 100 µM	
O=C1c2c(O)cc(O)cc2OC(c2ccc(O)c(O)c2)C1O (racemic) [TAXIFOLIN]	1.73 µM		
O=C1CC(c2ccc(O)cc2)Oc2ccccc21 (configuration not stated) [4'-HYDROXY-FLAVANONE]	> 18 µM	> 30 µM	
C[C@@H]1O[C@@H](O[C@H]2[C@H](Oc3cc(O)c4c(=O)cc(-c5ccc(O)c(O)c5)oc4c3)O[C@H](CO)[C@@H](O)[C@@H]2O)[C@H](O)[C@H](O)[C@H]1O [LONICERIN]	2.37 µM	11.9 µM	
Oc1cc(O)c2c(c1)O[C@H](c1ccc(O)c(O)c1)[C@@H](O)C2 [CIANIDANOL]	1.61 µM	> 100 µM	
O=c1cc(-c2ccc(O)cc2)oc2cc(O)cc(O)c12 [APIGENIN]	1.33 µM	0.7 µM	
Oc1ncnc2[nH]ncc12 [ALLOPURINOL]	0.23 µM		
O=C(/C=C/c1ccc(O)cc1)OC[C@H]1O[C@@H](Oc2c(-c3ccc(O)cc3)oc3cc(O)cc(O)c3c2=O)[C@H](O)[C@@H](O)[C@@H]1O [TILIROSIDE]	> 100 µM	> 100 µM	
O=c1c(O)c(-c2ccc(O)c(O)c2)oc2cc(O)ccc12 [FISETIN]	1.84 µM	4.33 µM	
O=c1cc(-c2ccccc2)oc2cc(O)ccc12 [7-HYDROXYFLAVONE]	> 100 µM	38 µM	Active
O=c1c(O)c(-c2ccc(O)cc2O)oc2cc(O)cc(O)c12 [MORIN]	9.1 µM	10.1 µM	
Oc1cc(O)c2c(c1)O[C@H](c1cc(O)c(O)c(O)c1)[C@H](O)C2 [EPIGALLOCATECHIN]	0.48 µM	> 100 µM	
COc1cc2oc(-c3ccc(O[C@@H]4O[C@H](CO)[C@@H](O)[C@H](O)[C@H]4O)cc3)cc(=O)c2c(O)c1OC [CIRSIMARIN]	> 100 µM	> 100 µM	
O=c1c(O)c(-c2cc(O)c(O)c(O)c2)oc2cc(O)cc(O)c12 [MYRICETIN]	0.33 µM	2.38 µM	
COc1cc(-c2oc3cc(O)cc(O)c3c(=O)c2O)ccc1O [ISORHAMNETIN]	2.75 µM	2.51 µM	
COc1ccc(-c2cc(=O)c3c(OC)c(OC)c(OC)c(OC)c3o2)cc1 [TANGERETIN]	> 100 µM	> 100 µM	
Oc1cc(O)c2c(c1)O[C@H](c1ccc(O)c(O)c1)[C@H](O)C2 [(-)-EPICATECHIN]	1.59 µM	> 100 µM	
COc1cc(O)c2c(=O)c(O)c(-c3ccc(OC)c(O)c3)oc2c1 [OMBUINE]	2.6 µM	7.7 µM	
C[C@@H]1O[C@@H](OC[C@H]2O[C@@H](Oc3c(-c4ccc(O)cc4)oc4cc(O)cc(O)c4c3=O)[C@H](O)[C@@H](O)[C@@H]2O)[C@H](O)[C@H](O)[C@H]1O [NICOTIFLOROSIDE]	3.4 µM	14.8 µM	
COc1cc(-c2cc(=O)c3c(O)cc(O[C@@H]4O[C@H](CO)[C@@H](O)[C@H](O)[C@H]4O[C@@H]4O[C@@H](C)[C@H](O)[C@@H](O)[C@H]4O)cc3o2)ccc1O [CHRYSOERIOL-7-O-NEOHESPERIDOSIDE]	> 100 µM	> 100 µM	
O=c1cc(-c2ccccc2)oc2cc(O)c(O)c(O)c12 [BAICALEIN]	2.72 µM	2.79 µM	
O=C1C[C@@H](c2ccc(O)cc2)Oc2cc(O)cc(O)c21 [NARINGENIN]	> 50 µM	> 50 µM	
C[C@@H]1O[C@@H](OC[C@H]2O[C@@H](Oc3c(-c4ccc(O)c(O)c4)oc4cc(O)cc(O)c4c3=O)[C@H](O)[C@@H](O)[C@@H]2O)[C@H](O)[C@H](O)[C@H]1O [RUTIN]		52.2 µM	
